What all share (type): cell-based
For data set [1], the system named is MDA-MB-231/ADR breast cancer cells. Briefly: MTT antiproliferative assay, MDA-MB-231/ADR. The conditions noted are these: Homo sapiens, MDA-MB-231, 24 h, read-out: Antiproliferative activity (IC50) MDA-MB-231/ADR. Summed up: (§1)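 Cells were seeded at 2×10^3 per well and left to adhere for 24 h. Test compound was then added at 0–100 µM final, and cells were incubated for 24 h at 37 °C. MTT was added for 4 h, […]. Absorbance was read at 540 nm and growth compared with untreated cells. IC50 was taken from a dose-response curve.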
In general terms: Formazan colour is commonly taken as a measure of viable cells.

Data set [2] concerns MCF-7 breast cancer cells. Briefly: MTT antiproliferative assay, MCF-7. Particulars: Homo sapiens, MCF7, 24 h, read-out: Antiproliferative activity (IC50) MCF-7. Summed up: (§2)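 Cells seeded at 2×10^3 per well and left 24 h to adhere, then exposed to test compound (0–100 µM, final) for 24 h at 37 °C. MTT added for 4 h, a second MTT addition followed by overnight incubation, and absorbance read at 540 nm. Growth compared with untreated cells; IC50 derived from dose-response curves.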

Data set [3] relates to MDA-MB-231 breast cancer cells. The data set can be described thus: MTT antiproliferative assay, MDA-MB-231. Particulars: Homo sapiens, MDA-MB-231, 24 h, read-out: Antiproliferative activity (IC50) MDA-MB-231. Summed up:
as §1

In data set [4] the test system is MCF-7, MDA-MB-231, MCF-7/ADR and MDA-MB-231/ADR breast cancer cell lines. Briefly: MTT antiproliferative assay, the four breast cancer cell lines taken together. The conditions noted are these: Homo sapiens, read-out: IC50 range over the four breast cancer cell lines. Summed up:
as §2

Data set [5] in a line: MTT cytotoxicity towards normal breast cells. Particulars: human, MCF-10A normal breast cells.
Data set [6] relates to normal MCF-10A breast cells. Briefly: MTT cytotoxicity towards normal breast cells. The conditions noted are these: SI: IC50(MCF-10A)/IC50(MCF-7) or IC50(MCF-10A)/IC50(MDA-MB-231).

Bounds are passed on as bounds.

As for `C[C@@H]1CC[C@H]2[C@@H](C)C(=O)O[C@@H]3O[C@@]4(C)CC[C@@H]1[C@]32OO4` [ART, Artemisinin, reference compound], the IC50 in data set [1], in data set [2], in data set [3] and in data set [4] was over 100 µM throughout. In addition, the IC50 at 24 h in data set [5] was over 100 µM.

Turning to `C[C@H]1[C@@H](O)O[C@@H]2O[C@@]3(C)CC[C@H]4[C@H](C)CC[C@@H]1[C@@]24OO3` [DHA, Dihydroartemisinin, reference compound], the IC50 in data set [1] was 82.8 µM; in data set [2] it was 28.3 µM; in data set [3], 48.8 µM; in data set [4] it was 14.8 to 82.8 µM. For the same compound, the “Selectivity index (SI)” value in data set [6] is given as over 3.53. The compound further gave an IC50 at 24 h in data set [5] of over 100 µM.

For the origin of these results see paper PMC9926453 (Medicinal Chemistry Research, 2023).
